Active and inactive are the calls of the source.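 Rule for the calls, unless noted: active = potentiation averaged over duplicate wells exceeding buffer-only control mean by more than 3 SD; inactive = the rest.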
Experiments:
[1] = thallium flux activation in parental CHO cells, counter-screen for KCNQ1 potentiator project (AID 493006;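 active = duplicate-averaged activation above buffer control mean plus 5 SD of those controls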); details: parental CHO-K1 cells, FluxOR thallium flux, at 10 µM; active compounds read high
Outline: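 Test system: parental CHO-K1 cells, FluxOR dye-loaded / Probe or stimulus: potassium plus thallium depolarizing stimulus, 5x stock 12.5 mM K2SO4, Tl2SO4 / Timing: overnight 37 °C plating, 90 min dye, 20 min dark compound / Measured by: kinetic thallium-flux fluorescence / Read-out: max-minus-min fluorescence over baseline, percent of buffer-to-R-L3 span / Benchmarks: buffer and R-L3 controls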

[2] = target: Potassium voltage-gated channel subfamily KQT member 1 (Homo sapiens) (UniProt P51787); assay: KCNQ1 potassium channel potentiators, confirmation, FluxOR thallium flux, CHO cells, duplicates (AID 493007); details: KCNQ1 cell line, FluxOR thallium flux fluorescence, at 10 µM; active compounds read high, % of reference activator effect, buffer zero;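 for outcome: cells depolarized by a potassium plus thallium sulfate stimulus after compound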;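 for potentiation: 0% = buffer-only wells and 100% = R-L3 activator control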
Outline: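 Assay system: CHO cells carrying KCNQ1 | Controls: Buffer and R-L3 controls | Schedule: FluxOR dye loading 90 min, compound exposure 20 min, room temperature | Read-out: Baseline-normalized fluorescence change, percent of buffer-to-R-L3 range | Replicates: Each compound tested in duplicate | Technique: Kinetic thallium influx fluorescence with FluxOR dye, 10 s baseline, 110 s post-stimulus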

[3] = target: Potassium voltage-gated channel subfamily KQT member 2 (Rattus norvegicus) (UniProt O88943); assay: rat KCNQ2 channel potentiation, selectivity assay for KCNQ1 potentiator project, KCNQ2-CHO-K1 cells (AID 493009;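 active = mean duplicate potentiation above the buffer control mean plus 5 SD of buffer wells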;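 note: assay conditions were tuned for KCNQ1 rather than KCNQ2 modulators; signal is max minus min fluorescence divided by baseline after thallium stimulus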); details: FluxOR thallium flux fluorescence, at 10 µM; active compounds read high, scaled: buffer 0, activator control 100
[4] = target: Potassium voltage-gated channel subfamily KQT member 1 (Homo sapiens) (UniProt P51787); assay: KCNQ1 channel current potentiators, confirmation, orthogonal assay for KCNQ1 potentiator project, IonWorks patch clamp, KCNQ1-CHO cells (AID 493184;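 active = current rise at least 3 SD above the untreated control mean in each of two repeat wells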); details: automated patch clamp current, at 10 µM; active compounds read high
Outline: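 Material: KCNQ1-expressing CHO cells; doses: 10 µM final, single point; probe or stimulus: voltage step from -90 mV holding to +40 mV, 2,000 ms; signal: automated voltage clamp, amphotericin B perforated patch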

Sequence of Potassium voltage-gated channel subfamily KQT member 1 (Homo sapiens) (P51787 whole entry, looked up): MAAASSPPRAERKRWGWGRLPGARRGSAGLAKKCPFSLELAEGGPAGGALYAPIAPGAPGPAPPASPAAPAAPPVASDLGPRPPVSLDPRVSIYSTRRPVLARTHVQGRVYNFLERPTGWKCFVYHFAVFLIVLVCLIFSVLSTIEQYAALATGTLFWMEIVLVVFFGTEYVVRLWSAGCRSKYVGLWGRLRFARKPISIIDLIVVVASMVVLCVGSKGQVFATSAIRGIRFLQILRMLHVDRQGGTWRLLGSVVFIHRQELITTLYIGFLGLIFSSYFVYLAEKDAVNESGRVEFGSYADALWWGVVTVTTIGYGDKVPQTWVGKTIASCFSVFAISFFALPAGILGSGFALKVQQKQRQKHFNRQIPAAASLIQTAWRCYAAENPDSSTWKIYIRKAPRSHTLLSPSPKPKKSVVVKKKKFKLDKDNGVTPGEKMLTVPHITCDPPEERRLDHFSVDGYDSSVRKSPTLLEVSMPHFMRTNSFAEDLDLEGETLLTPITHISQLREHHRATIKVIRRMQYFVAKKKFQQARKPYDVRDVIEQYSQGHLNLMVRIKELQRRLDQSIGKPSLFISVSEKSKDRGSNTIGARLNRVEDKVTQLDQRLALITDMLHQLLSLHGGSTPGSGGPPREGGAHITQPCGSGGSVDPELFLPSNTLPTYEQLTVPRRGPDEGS
Sequence of Potassium voltage-gated channel subfamily KQT member 2 (Rattus norvegicus) (O88943 whole entry, looked up): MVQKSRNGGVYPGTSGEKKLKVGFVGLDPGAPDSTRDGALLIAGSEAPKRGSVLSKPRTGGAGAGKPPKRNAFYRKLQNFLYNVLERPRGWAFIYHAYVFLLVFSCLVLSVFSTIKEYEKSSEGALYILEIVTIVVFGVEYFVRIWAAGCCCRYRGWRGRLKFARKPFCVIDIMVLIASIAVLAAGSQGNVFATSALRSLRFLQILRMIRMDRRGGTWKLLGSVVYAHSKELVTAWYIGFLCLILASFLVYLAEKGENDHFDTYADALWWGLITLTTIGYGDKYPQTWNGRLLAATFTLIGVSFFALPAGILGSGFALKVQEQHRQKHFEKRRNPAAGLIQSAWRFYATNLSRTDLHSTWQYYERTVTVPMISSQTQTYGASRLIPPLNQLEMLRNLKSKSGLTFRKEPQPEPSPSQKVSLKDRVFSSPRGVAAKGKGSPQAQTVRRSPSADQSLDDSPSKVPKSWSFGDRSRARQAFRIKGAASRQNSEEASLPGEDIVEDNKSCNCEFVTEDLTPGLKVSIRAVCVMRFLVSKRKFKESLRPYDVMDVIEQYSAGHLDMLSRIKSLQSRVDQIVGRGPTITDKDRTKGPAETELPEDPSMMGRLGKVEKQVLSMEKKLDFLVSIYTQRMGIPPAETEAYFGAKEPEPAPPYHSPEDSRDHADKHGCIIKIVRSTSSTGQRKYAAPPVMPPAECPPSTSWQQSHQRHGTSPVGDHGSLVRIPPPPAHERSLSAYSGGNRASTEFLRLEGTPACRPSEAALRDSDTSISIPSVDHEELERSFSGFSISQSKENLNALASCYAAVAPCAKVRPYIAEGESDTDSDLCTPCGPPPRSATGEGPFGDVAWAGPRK

SMILES	outcome [1]	outcome [2]	outcome [3]	outcome [4]	potentiation [2]	potentiation [3]	activation [1]
CCCN1CCC(NC(=S)Nc2cccc(Cl)c2Cl)CC1	inactive	inactive	inactive	inactive			
COc1cccc(C2=NOC(C(=O)NCc3cccs3)C2)c1 (stereo not given)	inactive	inactive	inactive	inactive			
CCCCn1c(=S)[nH]c2ncccc2c1=O	inactive			inactive	34.5% (active)	173% (active)	
O=c1c2ccccc2sn1-c1ccccc1				inactive	59% (active)	148% (active)	180% (active)
CN1C(=O)NC(c2ccc(O)cc2)C(C(=O)c2cccs2)C1(O)C(F)(F)F (stereo not given)	inactive	inactive	inactive	inactive			
CCn1c(CSc2nc3ccccc3n2C)nc2ccccc21	inactive	inactive	inactive	inactive			
Cc1cc(C(=O)NN)n[nH]1	inactive	inactive	inactive	inactive			
Cc1cc(C)c2nc(NC(=O)c3cc(C)on3)sc2c1				inactive	36% (active)	166% (active)	174% (active)
COCCCn1c(=S)[nH]c2sc3c(c2c1=O)CCCC3				inactive	138% (active)	346% (active)	366% (active)
CO/N=C/CC(=O)Nc1ccc(F)cc1F	inactive	inactive	inactive	inactive			
CCOc1ccc(NC(=O)CN(C)C(=O)C2CCN(c3ncnc4sc(C)c(C)c34)CC2)cc1OCC	inactive	inactive	inactive	inactive			
CCOC(=O)C1CCN(C(=O)COc2cc(C)c(Br)c(C)c2)CC1	inactive	inactive	inactive	inactive			
O=C(Cc1cccs1)N=Nc1c(O)[nH]c2ccc(Br)cc12	inactive	inactive	inactive	inactive			
CCOC(=O)C1CCCN(C(=O)C2CCN(S(=O)(=O)c3ccc4ccccc4c3)CC2)C1 (stereo not given)	inactive	inactive	inactive	inactive			
Cc1cc(C(=O)N/N=C/c2cccs2)no1	inactive	inactive	inactive	inactive			
Cc1ccccc1OCc1nnc(SCCN2CCCC2)n1-c1ccccc1	inactive	inactive	inactive	inactive			
O=C(COc1ccccc1)NC(=S)N1CCc2ccccc21	inactive		inactive	inactive	20% (active)		
COc1cc2c(cc1OC)C(C)N(C(=S)NC(=O)c1ccccc1)CC2 (stereo not given)		inactive	inactive	inactive			141% (active)
COc1cccc(OCC(=O)NNC(=O)C(=O)Nc2ccc(OC)cc2OC)c1				inactive	55.5% (active)	222% (active)	172% (active)
O=c1sc(N2CCN(c3ccccc3F)CC2)nc2ccsc12	inactive	inactive	inactive	inactive			

SMILES	outcome [1]	outcome [2]	outcome [3]	outcome [4]	potentiation [2]	potentiation [3]	activation [1]
O=c1c2cc(Br)ccc2nc(-c2ccccc2)n1O				inactive	63.5% (active)	314% (active)	366% (active)
CCC1(c2ccc(Cl)cc2)NC(=S)N(c2ccc(C)c(C)c2)N1 (stereo not given)				inactive	188% (active)	550% (active)	706% (active)
O=C(Nc1ccc2[nH]c(=S)sc2c1)c1ccccc1	inactive			inactive	52% (active)	154% (active)	
Cc1cccc(NC(=S)NC(=O)c2cc(-c3ccccc3)nc3ccccc23)c1	inactive		inactive	inactive	32% (active)		
CN(C)CCCNc1nc2sc3c(c2c(=O)n1CCc1ccccc1)CCCCC3	inactive	inactive	inactive	inactive			
COC(=O)c1cnn(-c2ccc(Cl)cc2)c1/C=N/NC(N)=S	inactive	inactive	inactive	inactive			
Cc1ccc(S(=O)(=O)N2CCCC(C(=O)Nc3ccc(C(=O)O)cc3)C2)cc1Cl (stereo not given)	inactive	inactive	inactive	inactive			
CCn1ncc(CN2CCC(C(=O)Nc3cccc(-c4cccc(F)c4)c3)CC2)c1C	inactive	inactive	inactive	inactive			
O=C(N/N=C/c1ccccn1)c1cc(-c2ccc(Br)cc2)nc2ccccc12				inactive	51.5% (active)	174% (active)	142% (active)
Cc1cccc(NC(=O)c2ccc(COc3ccccc3[N+](=O)[O-])o2)n1	inactive	inactive	inactive	inactive			
Cc1ccc(C)c(/C=C/C(=O)c2ccccc(=O)c2O)c1				inactive	118% (active)	333% (active)	194% (active)
CCCCCCCN1N=C(C)C(C(=O)c2ccccc2)C1=O (stereo not given)	inactive	inactive	inactive	inactive			
Cc1ccc(-c2ccc(C3C(C#N)=C(N)Oc4n[nH]c(C)c43)o2)cc1 (stereo not given)	inactive	inactive	inactive	inactive			
Cc1ccc(C(=O)N/C(=C\c2ccc(-c3ccccc3[N+](=O)[O-])o2)C(=O)NCCCN2CCOCC2)cc1	inactive	inactive	inactive	inactive			
O=C(NCc1ccco1)c1ccc(=O)oc1	inactive	inactive	inactive	inactive			
C=CCn1c(=S)[nH]c2scc(-c3cccs3)c2c1=O				inactive	274% (active)	554% (active)	620% (active)
CN1C(=O)CC(N2CCN(CC(=O)N3CCCC3)CC2)C1=O (stereo not given)	inactive	inactive	inactive	inactive			
S=c1nc(-c2ccc(Br)cc2)[nH]c2ccccc12				inactive	188% (active)	538% (active)	572% (active)
Cc1[nH][nH]c(=O)c1C(c1ccc(-c2ccc(F)cc2)o1)c1c(C)[nH][nH]c1=O	inactive	inactive	inactive	inactive			
COc1ccc(NC(=S)N2CCC(C(O)(c3ccccc3)c3ccccc3)CC2)cc1	inactive	inactive		inactive		186% (active)	

SMILES	outcome [1]	outcome [2]	outcome [3]	outcome [4]	potentiation [2]	potentiation [3]	activation [1]
O=C(NC(=S)N1CCCC(C(F)(F)F)C1)c1ccc(F)cc1 (stereo not given)				inactive	66.5% (active)	260% (active)	296% (active)
Cc1ccc(CSc2nc3ccccc3c(=O)n2CCCC(=O)NCc2ccco2)cc1	inactive	inactive	inactive	inactive			
CC(C)C(=O)Nc1c(-c2ccccc2F)c(=O)c2ccccc2n1C	inactive	inactive	inactive	inactive			
Fc1ccccc1C(c1nnnn1C1CCCC1)N1CCN(Cc2ccccc2)CC1 (stereo not given)	inactive	inactive	inactive	inactive			
Oc1ccc(N=Nc2ccc3c(c2)OCCO3)c2cccnc12				inactive	92.5% (active)	384% (active)	261% (active)
CC(C)n1cc(NC(=O)c2cc(-c3ccccc3)on2)cn1				inactive	35.5% (active)	236% (active)	182% (active)
COc1cccc(NC(=O)c2cncs2)c1	inactive	inactive	inactive	inactive			
COc1cccc(N(C(=O)Cn2nnc(-c3ccc(C)o3)n2)C(C(=O)NC2CCCC2)c2ccncc2)c1 (stereo not given)	inactive	inactive	inactive	inactive			
Cc1ccccc1OC(=O)n1c(=S)oc2cc(Cl)ccc21		inactive		inactive		157% (active)	152% (active)
CCCCN1CNC(=S)N(c2ccccc2OCC)C1	inactive	inactive	inactive	inactive			
CC(C)(C)c1ccc2c(c1)OC(C(=O)N/N=C\c1ccccn1)CO2 (stereo not given)	inactive	inactive	inactive	inactive			
CC1CCN(S(=O)(=O)c2cccc(C(=O)N3CCN(c4ccc(F)cc4)CC3)c2)CC1	inactive	inactive	inactive	inactive			
O=c1c2ccc(Cl)cc2nc(-c2ccc([N+](=O)[O-])cc2)n1O				inactive	90.5% (active)	428% (active)	345% (active)
CC(=O)c1ccc(OCc2cc(C(=O)N3CC[C@@H]4CCCC[C@H]4C3)no2)cc1				inactive	49% (active)	160% (active)	144% (active)
CCC1(c2ccc(Cl)cc2)NC(=S)N(c2ccc(C)cc2)N1 (stereo not given)				inactive	302% (active)	604% (active)	574% (active)
CCC1=NN(C(=O)c2ccc(Br)cc2)C(O)(c2ccccc2)C1 (stereo not given)	inactive	inactive	inactive	inactive			
CCc1ccc(NC(=O)C(=O)NNC(=O)COc2cccc(OC)c2)cc1				inactive	76% (active)	251% (active)	164% (active)
CN(CC(=O)NCCc1ccc(F)cc1)Cc1cccc(Cl)c1	inactive	inactive	inactive	inactive			
CC(C)c1nc(Cl)c(C#N)c2c1CCC2	inactive	inactive	inactive	inactive			
S=c1nc(C2CC2)[nH]c2ccccc12				inactive	83.5% (active)	351% (active)	414% (active)
